Measured values taken from ChEMBL document CHEMBL2010700, “The discovery of aminopyrazines as novel, potent Na(v)1.7 antagonists: hit-to-lead identification and SAR” (Bioorg Med Chem Lett, 2012).
Converted amounts (≈) assume the structure as drawn.

What was measured:
[1] = Solubility of the compound in simulated intestinal fluid; format: physicochemical
[2] = Solubility of the compound in phosphate buffered saline at pH 7.4; format: physicochemical
[3] = Solubility of the compound in 0.01 N HCl; format: physicochemical
[4] = Volume of distribution at steady state in Sprague-Dawley rat at 0.5 mg/kg, iv; format: ADME, organism-based; parameters: dose 0.5 mg/kg, route intravenous; details: in vivo, read-out: Vdss
[5] = Oral bioavailability in Sprague-Dawley rat at 2 mg/kg; format: ADME, organism-based; details: in vivo
Summary of the method: (§1)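 Male Sprague-Dawley rats given 2.0 mpk orally in 10 mL/kg of 30% hydroxypropyl-β-cyclodextrin adjusted to pH 2.2 with methanesulfonic acid.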

[6] = AUC (infinity) in Sprague-Dawley rat at 2 mg/kg, po; format: ADME, organism-based; parameters: dose 2 mg/kg, route oral, time infinity; details: plasma; summary of the method: as §1
[7] = Cmax in Sprague-Dawley rat at 2 mg/kg, po; format: ADME, organism-based; parameters: dose 2 mg/kg, route oral; details: in vivo; summary of the method: as §1
Plasma = test: Drug metabolism in rat plasma assessed as formation of mono-oxidized product at 10 uM after 3 hrs; format: ADME, cell-free

| solubility [1] [µg/mL] | solubility [2] [µg/mL] | solubility [3] [µg/mL] | Vd [4] [L/kg] | bioavailability [5] [%] | AUC(0-inf) [6] [µM·h] | Cmax [7] [nM] | Drug metabolism (Plasma) | SMILES |
| --- | --- | --- | --- | --- | --- | --- | --- | --- |
| 109 (≈ 301 µM) | 1 (≈ 2.76 µM) | 7 (≈ 19.3 µM) | 2.1 | 13 | 0.76 | 220 | – | Nc1cncc(Nc2ccc(Oc3ccc(OC(F)(F)F)cc3)cc2)n1 |
| 7 (≈ 22.3 µM) | 1 (≈ 3.19 µM) | 6 (≈ 19.1 µM) | – | – | – | – | Active | Nc1ncnc(Nc2ccc(Oc3ccc(Cl)cc3)cc2)n1 |
